# Results gathered from unrelated publications.
# Protocols differ between the studies behind these lines.
# M-phase phosphoprotein 8 chromodomain: M-phase phosphoprotein 8, chromodomain (Homo sapiens, UniProt Q99549)
# ESR1: Estrogen receptor (ESR1, Homo sapiens, UniProt P03372)
# ADRA2C: Alpha-2C adrenergic receptor (ADRA2C, Homo sapiens, UniProt P18825)
Structure (SMILES),target,observed,mode,technique,endpoint,result
CCN(CCCC[C@H](NC(=O)[C@H](CC(C)C)NC(=O)[C@H](C)NC(=O)[C@H](Cc1ccccc1)NC(=O)c1ccc(N(C)C)cc1)C(=O)N[C@@H](CO)C(N)=O)C(C)C,M-phase phosphoprotein 8 chromodomain,cell-free assay,,TR-FRET,IC50,380 nM
Clc1ccc(-c2ccc(Cl)cc2Cl)cc1,ESR1,reporter gene,agonist,luciferase,EC50,27 µM
CCN(CCCC[C@H](NC(=O)[C@H](CC(C)C)NC(=O)[C@H](C)NC(=O)[C@H](Cc1ccccc1)NC(=O)c1ccoc1)C(=O)N[C@@H](CO)C(N)=O)C(C)C,M-phase phosphoprotein 8 chromodomain,cell-free assay,,TR-FRET,IC50,1200 nM
N[C@@H](Cc1ccc(O)cc1)C(=O)O,"Iodotyrosine deiodinase (Haliscomenobacter hydrossis, UniProt F4KU78)",binding,,fluorescence,Kd,> 1.2 mM
C[C@H](N)Cn1ncc2ccc3c(c21)CCCO3,ADRA2C,ligand displacement,,radioligand,Ki,24.8 µM
CCN(CCCC[C@H](NC(=O)[C@H](CC(C)C)NC(=O)[C@H](C)NC(=O)[C@H](Cc1ccccc1)NC(=O)c1ccc(Br)c(N)c1)C(=O)N[C@@H](CO)C(N)=O)C(C)C,M-phase phosphoprotein 8 chromodomain,cell-free assay,,TR-FRET,IC50,290 nM
Clc1ccc(-c2ccccc2Cl)cc1,ESR1,reporter gene,agonist,luciferase,EC50,20 µM
CCN(CCCC[C@H](NC(=O)[C@H](CC(C)C)NC(=O)[C@H](C)NC(=O)[C@H](Cc1c(F)c(F)c(F)c(F)c1F)NC(=O)c1cccnc1)C(=O)N[C@@H](CO)C(N)=O)C(C)C,M-phase phosphoprotein 8 chromodomain,cell-free assay,,TR-FRET,IC50,1600 nM
C[C@H]1CCC[C@H](O)CCC/C=C/c2cc(O)cc(O)c2C(=O)O1,ESR1,reporter gene,agonist,luciferase,EC50,0.00013 µM
CCCCCNC(=N)N/N=C/c1c[nH]c2ccc(OC)cc12,"5-hydroxytryptamine receptor 1A (HTR1A, Homo sapiens, UniProt P08908)",calcium signal,agonist,fluorescence,EC50,18 µM
c1cc[c]([Sn]([c]2ccccc2)[c]2ccccc2)cc1,"Peroxisome proliferator-activated receptor gamma (Pparg, Mus musculus, UniProt P37238)",reporter gene,agonist,luciferase,EC50,0.07 µM
Cc1cc(O)cc(C)c1C[C@H](N)C(=O)N[C@H](C)C(=O)NCC(=O)N[C@@H](Cc1ccc(Cl)cc1)C(=O)N(C)CCC[C@@]1(c2ccc(F)cc2)OCc2cc(C#N)ccc21,ADRA2C,ligand displacement,,radioligand,Ki,0.24 µM
CC[n+]1c(-c2ccccc2)c2cc(N)ccc2c2ccc(N)cc21,"AChE (Phlebotomus papatasi, UniProt M1F887)",enzyme activity,inhibitor,,IC50,14100 nM
Clc1ccc(Cl)c(-c2ccccc2Cl)c1,ESR1,reporter gene,agonist,luciferase,EC50,9 µM
